The subject of data set [1] is Mus musculus. As to the kind of experiment: Analgesic activity in sc dosed mouse by hot plate assay. It counts as functional. A general note: Hot-plate and tail-flick tests time the reaction to a heat stimulus.
The subject of data set [2] is Rhesus monkey. As to the kind of experiment: Physical dependence capacity in rhesus monkey assessed as suppression/precipitation of abstinence syndrome at 0.4 to 6.4 mg/kg. The data set is classed as organism-based, Macaca mulatta. Also on record: dose 0.4-6.4 mg/kg. To be noted: in vivo. In a few lines:
(§1)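 Monkey single-dose suppression test for physical dependence capacity. Abstinence signs were scored for suppression or precipitation across the dose range given in each line.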

For data set [3], the system named is Rhesus monkey. As to the kind of experiment: Physical dependence capacity in rhesus monkey assessed as suppression/precipitation of abstinence syndrome at 4 mg/kg. Conditions: in vivo.
Data set [4] concerns Rhesus monkey. As to the kind of experiment: Physical dependence capacity in rhesus monkey assessed as suppression/precipitation of abstinence syndrome at 0.5 to 1 mg/kg. It counts as organism-based, Macaca mulatta. Further details: dose 0.5-1 mg/kg. To be noted: in vivo. The gist of the method:
as §1

Data set [5] has as its system Rhesus monkey. As to the kind of experiment: Narcotic antagonist activity in morphine-dependent monkey assessed as precipitation of abstinence syndrome. The data set is classed as functional, organism-based. Conditions: Macaca mulatta. In a few lines: as §1
The species named for data set [6] is Mus musculus.
Data set [7] concerns Rhesus monkey. As to the kind of experiment: Physical dependence capacity in rhesus monkey assessed as suppression/precipitation of abstinence syndrome at 0.5 to 8 mg/kg. To be noted: in vivo. Also on record: dose 0.5-8 mg/kg. The data set is classed as organism-based, Macaca mulatta. The gist of the method:
as §1

Data set [8] concerns Rhesus monkey. As to the kind of experiment: Physical dependence capacity in rhesus monkey assessed as suppression/precipitation of abstinence syndrome at 0.5 to 4 mg/kg. The data set is classed as organism-based, Macaca mulatta. Also on record: dose 0.5-4 mg/kg. Conditions: in vivo. In a few lines:
as §1

The test system of data set [9] is Mus musculus. As to the kind of experiment: Toxicity in mouse at 50 mg/kg, sc. The data set is classed as organism-based. Conditions: in vivo. Further details: dose 50 mg/kg, route subcutaneous.

Active and inactive are the calls of the source. No cut-off for these calls is given here.

Turning to `COc1ccc2c(c1)[C@@]13CCCC[C@H]1[C@@H](C2)CN(C)CC3`, it took a dose of 3.4 mg/kg to reach the 50% effect level with Mus musculus [1] (ED50).
`Br.CN1CC[C@]23CCCC[C@H]2[C@@H](Cc2ccc(O)cc23)C1`: the median effective dose (ED50) with Mus musculus [1] stood at 0.8 mg/kg. Also, the Activity result in the data set with Rhesus monkey [2] was “Non-toxic”.
In the data set on Mus musculus [1], `COc1ccc2c(c1)[C@@]13CCCC[C@@H]1[C@@H](C2)CN(C)CC3` registered a median effective dose (ED50) of 8.1 mg/kg.
With `Br.CN1CC[C@]23CCCC[C@@H]2[C@@H](Cc2ccc(O)cc23)C1`, in the data set on Mus musculus [1], it took a dose of 2.1 mg/kg to reach the 50% effect level (ED50). For the same compound, the Activity result with Rhesus monkey [3] is on record as “Toxic”.
On to `C=CCN1CC[C@]23CCCC[C@H]2[C@@H](Cc2ccc(O)cc23)C1` (relative stereo), for which the Activity result in the data set on Rhesus monkey [4] is given as “Non-toxic”. Further, the outcome in the data set with Rhesus monkey [5] was inactive. In addition, the ED50 entry in the data set listed under Mus musculus [6] was “inactive”.
Regarding `Oc1ccc2c(c1)[C@@]13CCCC[C@H]1[C@@H](C2)CN(CC1CC1)CC3` (relative stereo), in the data set with Mus musculus [1], the ED50 was 6.2 mg/kg. Besides, the Activity entry with Rhesus monkey [7] is “Non-toxic”. Besides, in the data set on Rhesus monkey [5], the result was inactive.
Compound `C=CCN1CC[C@]23CCCC[C@@H]2[C@@H](Cc2ccc(O)cc23)C1` (relative stereo) displayed a 50% effective dose (ED50) in the data set on Mus musculus [1] of 19.6 mg/kg. In the data set with Rhesus monkey [8], the Activity result is given as “Non-toxic”. The result with Rhesus monkey [5] was inactive.
As to `Oc1ccc2c(c1)[C@@]13CCCC[C@@H]1[C@@H](C2)CN(CC1CC1)CC3` (relative stereo), the Activity entry is listed as “Toxic” in the data set on Mus musculus [9] and “Non-toxic” in the data set with Rhesus monkey [8]. Besides, the result in the data set with Rhesus monkey [5] was inactive.
`CN1CC[C@]23c4c5ccc(O)c4O[C@H]2[C@@H](O)C=C[C@H]3[C@H]1C5.Cl` [MORPHINE HYDROCHLORIDE] had an ED50 in the data set with Mus musculus [1] of 1.2 mg/kg.

By ED50 is commonly meant the dose that gives a 50% effect, or the effect in half of the subjects.

For the origin of these results see ChEMBL document CHEMBL3244361, “B/C-cis- and -trans-1,3,4,9,10,10a-Hexahydro-2H-10,4a-methanoiminoethanophenanthrene (homo- and homoisomorphinan) derivatives as analgesics” (J Med Chem, 1977).
